Screens from PubChem BioAssay.
Shown are actives, neighbours in structure and some others; about 1% of the full set was active somewhere.
PvdQ inh: P. aeruginosa PvdQ acylase inhibition. purified PvdQ acylase, fluorescence plate reader. inhibition, % at 10 µM. 340,000 compounds, 0.063% hits; in the data active = inhibition above about 30%, passing the limit was not always enough;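 also: 0% = vehicle neutral wells and 100% = reference inhibitor wells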
IMP-1 inh-1: blocks Pseudomonas aeruginosa IMP-1 metallo-beta-lactamase; 290,000 compounds, 0.45% hits; purified IMP-1, nitrocefin hydrolysis, epi-absorbance fluorescence; AID 1556; inhibition, % at 5.6 µM;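 active = inhibition above the mean plus 3 SD of all compounds in the same screening run, cut at about 4.5% in these data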;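 also: 0% = IMP-1 with DMSO and 100% = DMSO wells lacking enzyme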
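System: purified recombinant IMP-1 beta-lactamase. Medium: Zinc- and detergent-supplemented HEPES buffer, pH 7.1. Compound: one 5.6 µM dose […]. Schedule: 15 min preincubation plus 25 min reaction at 25 °C. Technique: Epi-absorbance fluorescence, 480 nm excitation, 530 nm emission.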
PglD DTNB: inhibitors of Campylobacter jejuni PglD acetyltransferase; inhibition, % at 12.5 µM; 360,000 compounds, 0.098% hits; purified PglD enzyme, DTNB colorimetric CoA detection; in the data active = inhibition above about 16%, passing the limit was not always enough
PDI inh: PDI (human) enzyme inhibition; inhibition, % at 10 µM; P07237; 350,000 compounds, 0.052% hits; AID 588391; PDI insulin aggregation turbidity, A650, 90 min;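 active = mean inhibition across replicates of 30% or more, whatever share of single replicates reach that level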
ERp5 inh: inhibitors of human ERp5; 350,000 compounds, 0.05% hits; inhibition, % at 9.99 µM; AID 651711; Q15084; ERp5 insulin aggregation, absorbance 650 nm, 90 min;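 active = mean replicate inhibition above about 25%, with every replicate also reaching it, limit read from the data, passing the limit was not always enough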
Target sequence (Q15084 whole entry, looked up): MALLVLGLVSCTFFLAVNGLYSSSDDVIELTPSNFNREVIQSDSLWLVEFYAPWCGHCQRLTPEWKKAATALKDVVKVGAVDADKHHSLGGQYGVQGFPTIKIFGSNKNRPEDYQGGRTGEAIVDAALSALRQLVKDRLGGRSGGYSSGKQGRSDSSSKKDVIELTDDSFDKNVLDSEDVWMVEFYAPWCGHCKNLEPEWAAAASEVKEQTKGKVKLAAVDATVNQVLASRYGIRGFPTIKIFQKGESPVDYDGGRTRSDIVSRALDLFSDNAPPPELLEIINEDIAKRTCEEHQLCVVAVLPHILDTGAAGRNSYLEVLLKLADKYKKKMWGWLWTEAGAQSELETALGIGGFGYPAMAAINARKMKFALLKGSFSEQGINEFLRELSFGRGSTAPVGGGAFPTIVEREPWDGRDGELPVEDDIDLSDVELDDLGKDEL
VIM-2 inh: blocks Pseudomonas aeruginosa VIM-2 metallo-beta-lactamase; purified VIM-2, nitrocefin hydrolysis, epi-absorbance fluorescence; inhibition, % at 5.6 µM; 290,000 compounds, 0.89% hits; AID 1527;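 active = inhibition above the mean of all tested compounds plus 3 SD, cutoff set per screening run, cut at about 7.5% in these data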;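 also: red hydrolysis product quenches plate fluorescence so inhibitors raise well fluorescence; 0% = enzyme with DMSO and 100% = DMSO without enzyme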
IMP-1 inh-2: selectivity counter-screen for VIM-2 inhibitors: IMP-1 metallo-beta-lactamase inhibitors | shares compounds with VIM-2 inh | purified IMP-1, nitrocefin hydrolysis, epi-absorbance fluorescence | inhibition, % at 5.6 µM | 1,300 tested, under 10 active; call rule not given here;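 also: 0% = enzyme with vehicle and 100% = vehicle without enzyme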
VIM-2 FRET inh: counter-screen for VIM-2 inhibitors: epi-absorbance artifacts via FRET; shares compounds with VIM-2 inh; purified VIM-2, CCF2 FRET substrate hydrolysis; inhibition, % at 5.6 µM; 1,300 compounds, 23% hits; AID 1857;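 active = inhibition above the mean of all tested compounds plus 3 SD, cut at about 19% in these data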;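 also: 0% = VIM-2 plus DMSO and 100% = no enzyme wells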
TEM-1 counter: TEM-1 inhibition, counter-screen for VIM-2 inhibitors; shares compounds with VIM-2 inh; Purified TEM-1, nitrocefin hydrolysis, epi-absorbance fluorescence; inhibition, % at 5.6 µM; 1,300 compounds, 3% hits; AID 1866;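 active = inhibition above that campaign's mean inhibition plus 3 SD, cut at about 0.46% in these data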;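 also: 0% = TEM-1 with DMSO and 100% = TEM-1 with 100 µM potassium clavulanate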
Target sequence (P62593 whole entry, looked up): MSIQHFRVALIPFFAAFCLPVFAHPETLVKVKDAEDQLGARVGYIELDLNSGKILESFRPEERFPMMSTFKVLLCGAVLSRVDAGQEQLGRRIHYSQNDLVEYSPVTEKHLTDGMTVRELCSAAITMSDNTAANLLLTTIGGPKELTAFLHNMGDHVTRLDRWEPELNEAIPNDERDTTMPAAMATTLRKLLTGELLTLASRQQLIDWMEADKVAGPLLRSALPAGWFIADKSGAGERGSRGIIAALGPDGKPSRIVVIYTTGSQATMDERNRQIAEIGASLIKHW
VIM-2 confirm 2: confirmation of P. aeruginosa VIM-2 metallo-beta-lactamase inhibitors; shares compounds with VIM-2 inh; purified VIM-2, nitrocefin hydrolysis, epi-absorbance; inhibition, % at 5.6 µM; 1,300 compounds, 96% hits; AID 2187;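 active = inhibition of the VIM-2 beta-lactamase enzyme above about 11% from the earlier first-round screen, limit read from the data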;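 also: 0% = VIM-2 with DMSO and 100% = buffer wells without enzyme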
Numbers without * were called inactive; / = not tested or not shown.

SMILES	PvdQ inh	IMP-1 inh-1	PglD DTNB	PDI inh	ERp5 inh	VIM-2 inh	IMP-1 inh-2	VIM-2 FRET inh	TEM-1 counter	VIM-2 confirm 2
Cc1ccccc1C(=O)Nc1nnc(SCC(=O)NCc2ccco2)s1	-6	-2	-1	13	-8	52*	-4	75*	-6	61*
CCc1nnc2c(NCCc3ccc(OC)c(OC)c3)nc3ccccc3n12	-15	-2	1	1	-13	15*	-2	0	-4	21*
Oc1cccc(/C=N/Nc2nn3cnnc3c3ccccc23)c1	0	-4	4	4	-2	16*	-4	0	-5	37*
CC(C)n1cc(/C=N/NC(=O)COc2cccc3cccnc23)c2ccccc21	-7	1	/	-6	/	2	/	/	/	/
O=Cc1ccc2ccc3cccnc3c2n1	-7	-1	4	-9	1	59*	-4	-5	-5	70*
Clc1nnc(N/N=C/c2ccccc2)c2ccccc12	1	2	-2	-4	/	0	/	/	/	/
Cc1ccc(COc2ccsc2-c2n[nH]c(=S)n2C)cc1	-2	-3	2	18	/	34*	-3	62*	-7	41*
CC(c1ccccc1)n1c(Cn2ncc3ccccc3c2=O)n[nH]c1=S (stereo unspecified)	-7	-3	-2	2	0	-2	/	/	/	/
O=C(c1ccc(Br)o1)N1N=C(c2ccc(Cl)cc2)CC1c1ccco1 (stereo unspecified)	-7	-2	-3	-4	7	12*	-2	30*	-2	19*
O=C(CSc1nnc(NC(=O)Cc2ccccc2)s1)NCC1CCCO1 (stereo unspecified)	-7	-1	-5	0	2	-1	/	/	/	/
CCN(CC)CCCNc1cc(C(F)(F)F)c(C#N)c2nc3ccccc3n12	-13	-1	-3	-1	2	29*	-2	-5	-2	41*
COCCn1cc(C(=O)NCCCOC(C)C)c2c3ccccc3n(C)c2c1=O	6	-2	2	-56	7	1	/	/	/	/
CSS(=O)(=O)c1cccc2cccnc12	0	-2	10	-1	1	38*	-2	-30	-5	43*
CCC(=O)N1C[C@@H](O)COC[C@@H]2O[C@H](CC(=O)NCc3ccccc3Cl)CC[C@H]21	/	/	-3	/	/	/	/	/	/	/
CCCN(C)C[C@@H]1OCCCC[C@@H](C)Oc2ccc(NC(=O)CCCCCC(=O)Nc3ccccc3N)cc2C(=O)N([C@H](C)CO)C[C@@H]1C	/	/	/	/	11	/	/	/	/	/
CC1=CCC(C(=O)O)(C(=O)N/N=C/c2cccs2)C(c2ccc(Cl)cc2)C1 (stereo unspecified)	-16	-1	7	-4	1	15*	-4	0	-5	4
O=C(CNc1ccc2ccccc2c1)N/N=C/c1cc2ccccc2nc1Cl	-13	1	-4	5	/	22*	-4	3	-9	34*
COc1ccc2c3c([nH]c2c1)[C@H](CO)N(S(C)(=O)=O)CC31CCN(C(=O)c2ccccc2)CC1	/	/	/	/	-3	/	/	/	/	/
CCCCOC(=O)c1cc(-c2ccc(/C=N/n3cnnc3)o2)ccc1Cl	1	-2	7	-4	/	22*	0	-5	-6	54*
Cc1ccc(NC(=O)CSc2nc3ccccc3nc2N2CCOCC2)cc1	-7	-1	2	/	2	-3	/	/	/	/
CCN=C1S/C(=C/c2ccc(-c3ccc(Cl)cc3C(=O)O)o2)C(=O)N1CC	-2	2	/	-1	0	13*	-3	19*	-7	16*
O=C(O)CSc1nc2sc3c(c2c(=O)n1Cc1ccccc1)CCCCC3	5	-3	-3	-1	2	0	/	/	/	/
Cc1cc(OCC(=O)NCc2cccnc2)c2c(C)c(C)c(=O)oc2c1	-4	-4	1	5	-7	22*	-3	-2	-7	31*
COc1ccc(-c2ccc3c(c2)O[C@H](CN(C)CC2CCOCC2)[C@H](C)CN([C@H](C)CO)S3(=O)=O)cc1	/	/	3	/	4	/	/	/	/	/
CCn1c(=O)c2cc(C(=O)N(C)CC(OC)OC)sc2c2ccccc21	4	-3	-6	-2	-2	7	/	/	/	/
SMILES	PvdQ inh	IMP-1 inh-1	PglD DTNB	PDI inh	ERp5 inh	VIM-2 inh	IMP-1 inh-2	VIM-2 FRET inh	TEM-1 counter	VIM-2 confirm 2
C[C@H](CO)N1C[C@H](C)[C@@H](CN(C)S(=O)(=O)c2cccs2)Oc2ccc(NC(=O)CCCN(C)C)cc2CC1=O	/	/	-1	/	/	/	/	/	/	/
Cc1c(OCC(=O)NCCCn2ccnc2)ccc2c3c(c(=O)oc12)CCCC3	-14	-3	-2	1	4	54*	-3	-8	-14	64*
COc1ccccc1-c1n[nH]c(=S)n1Cc1ccccc1	-6	-2	5	-32	-1	25*	-3	52*	-9	34*
COc1ccc(C[C@H]2CCn3cc(nn3)COC[C@H](Cc3ccccc3)NC2=O)cc1	/	/	/	/	-5	/	/	/	/	/
NS(=O)(=O)c1ccc(CCNC(=O)COc2ccc3c4c(c(=O)oc3c2)CCC4)cc1	8	-3	0	-8	1	19*	-3	-4	-8	28*
CSCC[C@H](NC(=O)C1CCN(S(=O)(=O)c2ccc(C)cc2)CC1)C(=O)NCC1CCCO1 (stereo partly specified)	-9	0	-1	0	/	-3	/	/	/	/
CN(/N=C/c1cccc(Br)c1)C1=NS(=O)(=O)c2ccccc21	-15	-2	-2	-5	5	16*	-3	-3	-8	23*
C[C@H]1CN([C@@H](C)CO)C(=O)Cc2cc(NS(=O)(=O)c3cccs3)ccc2O[C@@H]1CN(C)C(=O)Nc1ccccc1	/	/	-3	/	17	/	/	/	/	/
O=C(NC[C@H]1CC[C@@H]2[C@@H](CN2S(=O)(=O)c2ccccc2)O1)NC1CCCCC1	/	/	/	/	-2	/	/	/	/	/
COc1ccc(/C=N/NC(=S)Nc2cccc(C(=O)O)c2)cc1OC	-6	-3	/	12	-5	13*	-2	5	-3	5
C[C@H](NC(=O)C[C@@H]1C=C[C@H](NC(=O)CN2CCOCC2)[C@@H](CO)O1)c1ccccc1	/	/	1	/	-4	/	/	/	/	/
C[C@H](CO)N1C[C@H](C)[C@@H](CN(C)C(=O)Nc2cccc3ccccc23)Oc2c(NC(=O)c3nc4ccccc4s3)cccc2C1=O	/	/	4	/	-2	/	/	/	/	/
